Experimental findings from ChEMBL document CHEMBL3875213, “Quinolines: Microwave-assisted synthesis and their antifungal, anticancer and radical scavenger properties” (Bioorg Med Chem, 2017) are described below.

As usually defined, the MIC50 is an inhibitory concentration at the 50% level, which refers to growth in some studies and to a panel of isolates in others. Higher therefore signals weaker potency. Broadly, the MIC80 is an inhibitory concentration at the 80% level, which refers to growth in some studies and to a panel of isolates in others. Higher therefore signals weaker potency. The IC50 is the point on the concentration scale where inhibition reaches its midpoint. Read a low IC50 as higher potency.

Assay [1] in a line: Ratio of antifungal activity against Candida albicans ATCC 10231 to antifungal activity against Cryptococcus neoformans ATCC 32264. Format: functional.
The test system of assay [2] is Candida albicans. Description: Growth inhibition of Candida albicans ATCC 10231 at 3.9 ug/ml incubated for 48 hrs under dark condition by broth microdilution assay relative to amphotericin B. The class given is functional. The note with it: ATCC 10231, 48 h, read-out: GI. In outline: (§1)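 Yeast broth microdilution (CLSI M27-A3), RPMI-1640, inoculum 1-5 x 10^3 CFU/mL, DMSO ≤1%, 48 h at 30 °C in a moist, dark chamber. […]. Triplicate; amphotericin B as positive control.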

Assay [3] concerns Candida albicans. The experiment in a line: Growth inhibition of Candida albicans ATCC 10231 at 7.81 ug/ml incubated for 48 hrs under dark condition by broth microdilution assay relative to amphotericin B. The class given is functional. The note with it: ATCC 10231, 48 h, read-out: GI. In outline: as §1
The test system of assay [4] is Candida albicans. Description: Growth inhibition of Candida albicans ATCC 10231 at 15.62 ug/ml incubated for 48 hrs under dark condition by broth microdilution assay relative to amphotericin B. Format: functional. As to conditions: ATCC 10231, 48 h, read-out: GI. The procedure, abridged: as §1
In general terms: Broth dilution looks for growth in wells or tubes with falling amounts of substance.

The subject of assay [5] is Candida albicans. The experiment in a line: Growth inhibition of Candida albicans ATCC 10231 at 31.25 ug/ml incubated for 48 hrs under dark condition by broth microdilution assay relative to amphotericin B. The class given is functional. As to conditions: ATCC 10231, 48 h, read-out: GI. In outline: as §1
Assay [6] relates to Candida albicans. Description: Growth inhibition of Candida albicans ATCC 10231 at 62.5 ug/ml incubated for 48 hrs under dark condition by broth microdilution assay relative to amphotericin B. Format: functional. The note with it: ATCC 10231, 48 h, read-out: GI. The procedure, abridged: as §1
The subject of assay [7] is Candida albicans. The experiment in a line: Growth inhibition of Candida albicans ATCC 10231 at 125 ug/ml incubated for 48 hrs under dark condition by broth microdilution assay relative to amphotericin B. Format: functional. As to conditions: ATCC 10231, 48 h, read-out: GI. In outline:
as §1

Assay [8] has as its system Candida albicans. The experiment in a line: Growth inhibition of Candida albicans ATCC 10231 at 250 ug/ml incubated for 48 hrs under dark condition by broth microdilution assay relative to amphotericin B. Format: functional. As to conditions: ATCC 10231, 48 h, read-out: GI. The procedure, abridged: as §1
The test system of assay [9] is Candida albicans. Description: Antifungal activity against Candida albicans ATCC 10231 incubated for 48 hrs under dark condition by broth microdilution assay. The class given is functional. The note with it: ATCC 10231, 48 h. In outline:
(§2)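 Broth microdilution per CLSI M27-A3 in RPMI-1640. Inocula adjusted to 1-5 x 10^3 CFU/mL. Stocks in DMSO (≤1%), final 3.9-250.0 µg/mL. Incubated 48 h at 30 °C in a moist, dark chamber, read at OD 405. % inhibition computed from growth and sterility control wells, run in triplicate. MIC80/MIC50 taken from four-parameter logistic concentration-response curves; amphotericin B as positive control.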

Assay [10] in a line: Antifungal activity against Cryptococcus neoformans ATCC 32264 incubated for 48 hrs under dark condition by broth microdilution assay. The class given is functional. In outline: as §2
A short description of assay [11]: Antiproliferative activity against human TOV21G harboring wild type TP53 cells after 24 hrs by MTT assay. The class given is functional, cell-based. In outline:
(§3)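 Cells grown in medium with 10% foetal bovine serum and 1% L-glutamine at 37 °C, 5% CO2, seeded at 1 x 10^5 cells/well. Exposed to compound at 1.0-1,000 µg/mL for 24 h. MTT added, absorbance read at 540 nm 3 h later. IC50 obtained by non-linear regression of viability data.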
In general terms: Tetrazolium dyes change colour on reduction, which living cells bring about.

The nature of assay [12]: Antiproliferative activity against human CCD-19Lu cells after 24 hrs by MTT assay. The class given is cell-based. In outline: as §3
Assay [13] is described as follows: Antiproliferative activity against human NCI-H226 cells harboring TP53 mutant after 24 hrs by MTT assay. The note with it: NCI-H226, 24 h. Format: functional, cell-based. The procedure, abridged: as §3
A short description of assay [14]: Antiproliferative activity against human Hep2C cells after 24 hrs by MTT assay. The class given is functional, cell-based. In outline: as §3
Assay [15] can be described thus: Selectivity index, ratio of IC50 for human CCD-19Lu cells to IC50 for human TOV21G cells. The class given is functional. The procedure, abridged: (§4)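 Selectivity index equals IC50 in non-tumour CCD 19-Lu lung fibroblasts divided by IC50 in the tumour line. Both IC50s come from the 24 h MTT assay (read at 540 nm) over 1.0-1,000 µg/mL.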
The next assay has as its system NCI-H226. Description: Selectivity index, ratio of IC50 for human CCD-19Lu cells to IC50 for human NCI-H226 cells. Format: functional. The procedure, abridged: as §4
A short description of assay [16]: Selectivity index, ratio of IC50 for human CCD-19Lu cells to IC50 for human Hep2C cells. The class given is functional. The procedure, abridged:
as §4

Assay [17] is described as follows: Antioxidant activity assessed as DPPH radical scavenging activity at 160 uM incubated for 30 mins under dark condition. Format: functional. The procedure, abridged:
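Compound at 160 µM incubated with 100 µM DPPH in ethanolic medium, stirred in the dark for 30 min, read at 517 nm. Resveratrol as positive control. Three independent experiments, each in triplicate.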
For orientation: DPPH is a stable violet radical that fades when it is reduced.

A short description of assay [18]: Antioxidant activity assessed as DPPH radical scavenging activity incubated for 30 mins under dark condition. Format: functional. In outline:
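DPPH (100 µM) in ethanolic medium, stirred 30 min in the dark, absorbance at 517 nm. Compound varied from 0 to 160 µg/mL to find the concentration scavenging 50% of radicals. Three independent experiments, each in triplicate.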

Assay [19] is described as follows: Antioxidant activity assessed as fluorescent light-induced superoxide anion scavenging activity at 160 uM incubated for 10 mins by nitroblue tetrazolium dye based assay. The class given is functional. The procedure, abridged:
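Superoxide generated photochemically in 50 mM phosphate buffer pH 7.8 with 13 mM L-methionine, 75 µM nitroblue tetrazolium, 100 µM EDTA and 2 µM riboflavin. Compound at 160 µM. 10 min at 25 °C under fluorescent light; dark controls. Read at 575 nm. Resveratrol as positive control; three independent experiments in triplicate.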

Assay [20] in a line: Antioxidant activity assessed as fluorescent light-induced superoxide anion scavenging activity incubated for 10 mins by nitroblue tetrazolium dye based assay. The class given is functional. In outline: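 Riboflavin/light superoxide system: 50 mM phosphate pH 7.8, 13 mM L-methionine, 75 µM NBT, 100 µM EDTA, 2 µM riboflavin, compound 0-200 µg/mL. Fluorescent light for 10 min at 25 °C, dark controls, scavenging measured at 575 nm. Resveratrol as reference.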

SMILES strings stand for the structures. Values after ≈ are worked out from the molar mass of the structure shown.

On to `Brc1ccc2nc(-c3ccccc3)cc(-c3ccccc3)c2c1`, for which the Ratio in assay [1] is listed as 4. Further, the inhibition of growth at 3.9 µg/mL in the assay with Candida albicans [2] turned out to be 1.16%. In addition, the inhibition of growth at 7.81 µg/mL in the assay on Candida albicans [3] was found to be 2.57%. In addition, in the assay with Candida albicans [4], the inhibition of growth at 15.62 µg/mL is 7.33%. Moreover, the inhibition of growth at 31.25 µg/mL with Candida albicans [5] was 10.1%. Moreover, the inhibition of growth at 62.5 µg/mL with Candida albicans [6] turned out to be 17.2%. For the same compound, in the assay on Candida albicans [7], the inhibition of growth at 125 µg/mL was 30.7%. For the same compound, in the assay on Candida albicans [8], the inhibition of growth at 250 µg/mL came to 55.9%. For the same compound, the MIC50 in the assay on Candida albicans [9] was 125 µg/mL (≈ 347 µM); in assay [10], 31.2 µg/mL (≈ 86.6 µM). Moreover, the MIC80 (in the assay on Candida albicans [9]; in [10]) was over 250 µg/mL each time. In addition, the IC50 in [11] turned out to be 531 µM; in assay [12], 669 µM; in assay [13] it was 43.4 µM; in [14], 128 µM. Moreover, the “Ratio IC50” value in assay [15] is on record as 1; in the assay on NCI-H226, 15; in assay [16] it was 5. Also, the Activity in assay [17] is 45 to 55%; in [19] it was under 10%. Moreover, the SC50 in assay [18] and in [20] was over 250 µM each time.
